Two compounds from ChEMBL document CHEMBL1156595, “Studies on the antifungal properties of N-thiolated beta-lactams” (2008) can be followed below.

Test [1] concerns Candida parapsilosis. Briefly: Antifungal activity against Candida parapsilosis ATCC 22019 assessed as growth inhibition zone at 50 ug after 24 hrs by Kirby-Bauer agar diffusion assay. It is filed as functional. As to conditions: Lodderomyces parapsilosis, ATCC 22019, 24 h; read-out: IZ. A digest of the protocol: (§1)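 Disk diffusion on yeast nitrogen base agar, swabbed with a McFarland 0.5 suspension in saline. 6 mm cellulose disks carried 10 µL of a 5 mg/mL CH2Cl2 stock (50 ug per disk), air-dried, three disks per plate. Plates were sealed and incubated 24 h at 37°C. Cleared inhibition zones were measured and averaged over triplicates.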
(In agar diffusion tests the substance spreads into inoculated agar from a disc or well.)

In test [2] the test system is Candida tropicalis. The experiment in a line: Antifungal activity against Candida tropicalis clinical isolate after 48 hrs by NCCLS M27-A2 method. It is filed as functional. A digest of the protocol: (§2)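 Broth dilution in yeast nitrogen broth. Lactam from a 1 mg/mL DMSO stock was serially diluted down to 0.125 ug/mL. Each tube got 1 uL of a 10^6 CFU/mL inoculum in sterile NaCl. Incubation was 24 or 48 h at 26°C or 37°C depending on strain. Growth was read by optical density. MIC was the lowest concentration inhibiting all growth, averaged over triplicates.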

For test [3], the system named is Kluyveromyces marxianus. The experiment in a line: Antifungal activity against Candida kefyr ATCC 20409 after 24 hrs by NCCLS M27-A2 method. The class given is functional. As to conditions: ATCC 20409, 24 h. In a few lines:
as §2

Test [4] deals with Candida albicans. The experiment in a line: Antifungal activity against Candida albicans ATCC 2091 assessed as growth inhibition zone at 50 ug after 24 hrs by Kirby-Bauer agar diffusion assay. The class given is functional. The settings on record: ATCC 2091, 24 h, read-out: IZ. In a few lines: as §1
Test [5] has as its system Clavispora lusitaniae. The experiment in a line: Antifungal activity against Candida lusitaniae ATCC 34449 after 24 hrs by NCCLS M27-A2 method. It is filed as functional. The settings on record: ATCC 34449, 24 h. In a few lines:
as §2

The subject of test [6] is Cyberlindnera jadinii. Briefly: Antifungal activity against Candida utilis ATCC 29950 after 24 hrs by NCCLS M27-A2 method. It is filed as functional. The settings on record: Williopsis jadinii, ATCC 29950, 24 h. A digest of the protocol: as §2
Test [7] has as its system Kluyveromyces marxianus. The experiment in a line: Antifungal activity against Candida kefyr ATCC 20409 assessed as growth inhibition zone at 50 ug after 24 hrs by Kirby-Bauer agar diffusion assay. The settings on record: ATCC 20409, 24 h, read-out: IZ. The class given is functional. In a few lines: as §1
In test [8] the test system is Clavispora lusitaniae. The experiment in a line: Antifungal activity against Candida lusitaniae ATCC 34449 assessed as growth inhibition zone at 50 ug after 24 by Kirby-Bauer agar diffusion assay. It is filed as functional. As to conditions: read-out: IZ. A digest of the protocol:
as §1

Test [9] has as its system Cyberlindnera jadinii. Briefly: Antifungal activity against Candida utilis ATCC 29950 after 48 hrs by NCCLS M27-A2 method. It is filed as functional. The settings on record: Williopsis jadinii, ATCC 29950, 48 h. In a few lines: as §2
In test [10] the test system is Cyberlindnera jadinii. The experiment in a line: Antifungal activity against Candida utilis ATCC 29950 assessed as growth inhibition zone at 50 ug after 24 by Kirby-Bauer agar diffusion assay. As to conditions: Williopsis jadinii, read-out: IZ. It is filed as functional. A digest of the protocol:
as §1

In test [11] the test system is Nakaseomyces glabratus. The experiment in a line: Antifungal activity against Candida glabrata ATCC 15126 after 48 hrs by NCCLS M27-A2 method. It is filed as functional. The settings on record: ATCC 15126, 48 h. In a few lines:
as §2

Test [12] has as its system Candida albicans. The experiment in a line: Antifungal activity against Candida albicans ATCC 2091 after 48 hrs by NCCLS M27-A2 method. It is filed as functional. As to conditions: ATCC 2091, 48 h. A digest of the protocol:
as §2

For test [13], the system named is Candida parapsilosis. The experiment in a line: Antifungal activity against Candida parapsilosis ATCC 22019 after 24 hrs by NCCLS M27-A2 method. It is filed as functional. As to conditions: Lodderomyces parapsilosis, ATCC 22019, 24 h. In a few lines:
as §2

For test [14], the system named is Kluyveromyces marxianus. The experiment in a line: Antifungal activity against Candida kefyr ATCC 20409 after 48 hrs by NCCLS M27-A2 method. It is filed as functional. As to conditions: ATCC 20409, 48 h. A digest of the protocol:
as §2

Test [15] deals with Nakaseomyces glabratus. Briefly: Antifungal activity against Candida glabrata ATCC 15126 assessed as growth inhibition zone at 50 ug after 24 hrs by Kirby-Bauer agar diffusion assay. It is filed as functional. As to conditions: ATCC 15126, 24 h, read-out: IZ. In a few lines: as §1
Test [16] deals with Candida parapsilosis. The experiment in a line: Antifungal activity against Candida parapsilosis ATCC 22019 after 48 hrs by NCCLS M27-A2 method. The class given is functional. As to conditions: Lodderomyces parapsilosis, ATCC 22019, 48 h. A digest of the protocol:
as §2

The subject of test [17] is Candida albicans. The experiment in a line: Antifungal activity against Candida albicans ATCC 2091 assessed as degradation of intracellular membrane at <5 ug/ml after 4 hrs by transmission electron microscopy. The class given is functional, organism-based.
Test [18] deals with Candida albicans. The experiment in a line: Antifungal activity against Candida albicans ATCC 2091 after 24 hrs by NCCLS M27-A2 method. The class given is functional. The settings on record: ATCC 2091, 24 h. In a few lines: as §2
The test system of test [19] is Candida tropicalis. The experiment in a line: Antifungal activity against Candida tropicalis clinical isolate assessed as growth inhibition zone at 50 ug after 24 hrs by Kirby-Bauer agar diffusion assay. The class given is functional. The settings on record: read-out: IZ. A digest of the protocol:
as §1

Test [20] deals with Candida tropicalis. The experiment in a line: Antifungal activity against Candida tropicalis clinical isolate after 24 hrs by NCCLS M27-A2 method. The class given is functional. In a few lines: as §2
Test [21] relates to Nakaseomyces glabratus. The experiment in a line: Antifungal activity against Candida glabrata ATCC 15126 after 24 hrs by NCCLS M27-A2 method. As to conditions: ATCC 15126, 24 h. The class given is functional. In a few lines: as §2
Another test has as its system Saccharomyces cerevisiae. The experiment in a line: Antifungal activity against Saccharomyces cerevisiae in YM agar by agar dilution method. It is filed as functional. In a few lines:
(§3)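 Agar dilution MIC, run per NCCLS guidance. Medium was potato dextrose agar for A. niger and YM agar for S. cerevisiae.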
(In agar dilution the substance is mixed into plates at graded concentrations.)

In test [22] the test system is Clavispora lusitaniae. Briefly: Antifungal activity against Candida lusitaniae ATCC 34449 after 48 hrs by NCCLS M27-A2 method. It is filed as functional. The settings on record: ATCC 34449, 48 h. In a few lines: as §2
Another test has as its system Aspergillus niger. The experiment in a line: Antifungal activity against Aspergillus niger in potato dextrose agar by agar dilution method. The class given is functional. A digest of the protocol:
as §3

Another test relates to Pichia kudriavzevii. The experiment in a line: Antifungal activity against Candida krusei ATCC 14243 assessed as growth inhibition zone at 50 ug after 24hrs by Kirby-Bauer agar diffusion assay. The class given is functional. The settings on record: ATCC 14243, 24 h, read-out: IZ. A digest of the protocol: as §1
The subject of test [23] is Candida albicans. Briefly: Antifungal activity against Candida albicans ATCC 2091 by […]. The class given is functional. In a few lines: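 Tube broth dilution in yeast nitrogen broth. Lactam was added from a 1 mg/mL DMSO stock and serially diluted down to 0.125 ug/mL in broth. Each tube was inoculated with 1 uL of a 10^6 CFU/mL fungal suspension in sterile NaCl and incubated 24 or 48 h at 26°C or 37°C, depending on strain. Growth was read by optical density. MIC is the lowest concentration inhibiting all growth, averaged over triplicates.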

Converted amounts (≈) assume the structure as drawn. The source made the active and inactive calls. The rule behind the calls is not given here. Some results are limits rather than exact numbers.

Consider `CO[C@H]1C(=O)N(SC)[C@H]1c1ccccc1Cl`, for which the zone of inhibition at 50 µg/disc came out at 33 mm in the test with Candida parapsilosis [1]; 23 mm in the test on Candida albicans [4]; 17 mm in the test with Kluyveromyces marxianus [7]; 20 mm in the test with Clavispora lusitaniae [8]; 22 mm with Cyberlindnera jadinii [10]; 25 mm in the test with Nakaseomyces glabratus [15]. The values for the zone of inhibition at 50 µg/disc with Candida tropicalis [19] and in the test with Pichia kudriavzevii were 21 mm and 0 mm, respectively. In addition, the MIC is 30 µg/mL (≈ 116 µM) against Candida tropicalis [2]; 10 µg/mL (≈ 38.8 µM) in the test with Kluyveromyces marxianus [3]; 10 µg/mL (≈ 38.8 µM) against Clavispora lusitaniae [5]; 10 µg/mL (≈ 38.8 µM) against Cyberlindnera jadinii [6]; 15 µg/mL (≈ 58.2 µM) in the test on Cyberlindnera jadinii [9]; 10 µg/mL (≈ 38.8 µM) against Nakaseomyces glabratus [11]. Further, the MIC in the test with Candida albicans [12] was under 5 µg/mL; in the test on Candida parapsilosis [13], under 5 µg/mL; against Kluyveromyces marxianus [14] it was 35 µg/mL (≈ 136 µM); with Candida parapsilosis [16], under 5 µg/mL; with Candida albicans [18], under 5 µg/mL; in the test with Candida tropicalis [20], 10 µg/mL (≈ 38.8 µM). Besides, the MIC was 10 µg/mL (≈ 38.8 µM) against Nakaseomyces glabratus [21], 32 µg/mL (≈ 124 µM) against Saccharomyces cerevisiae, 15 µg/mL (≈ 58.2 µM) against Clavispora lusitaniae [22] and 16 µg/mL (≈ 62.1 µM) against Aspergillus niger. For the same compound, the result with Candida albicans [17] was Active.

For the compound `Clc1ccccc1C(c1ccccc1)(c1ccccc1)n1ccnc1` [CLOTRIMAZOLE], the minimal inhibitory concentration (MIC) in the test on Candida albicans [23] was found to be 2 µg/mL (≈ 5.8 µM).

For orientation: MIC means the lowest concentration that inhibits growth of the organism. High values mean weaker potency, low ones greater potency.
